Consider five compounds from ChEMBL document CHEMBL3861996, “Arylsulfonamide derivatives of (aryloxy)ethyl pyrrolidines and piperidines as α1-adrenergic receptor antagonist with uro-selective activity” (Bioorg Med Chem, 2016).

Assay [1] deals with T1, 5-hydroxytryptamine receptor 1A (Homo sapiens) (UniProt P08908).
T1 sequence (whole entry): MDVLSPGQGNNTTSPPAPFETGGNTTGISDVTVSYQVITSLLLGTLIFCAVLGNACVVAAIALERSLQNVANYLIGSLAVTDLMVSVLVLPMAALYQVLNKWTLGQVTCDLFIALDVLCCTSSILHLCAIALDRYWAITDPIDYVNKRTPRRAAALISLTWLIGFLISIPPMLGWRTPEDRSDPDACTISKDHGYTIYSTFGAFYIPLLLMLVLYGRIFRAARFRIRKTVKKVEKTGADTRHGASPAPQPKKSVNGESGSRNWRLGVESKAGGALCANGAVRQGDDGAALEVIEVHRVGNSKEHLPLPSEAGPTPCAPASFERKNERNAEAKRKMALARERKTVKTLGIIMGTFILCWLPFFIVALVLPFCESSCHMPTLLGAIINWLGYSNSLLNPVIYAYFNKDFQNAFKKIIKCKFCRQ
The experiment in a line: Displacement of [3H]-8-OH-DPAT from human 5-HT1A receptor expressed in CHO-K1 cell membranes at 1 uM after 1 hr by micro beta2 scintillation counting analysis. In short, it runs like this: (§1)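 Membranes of CHO-K1 cells stably expressing human 5-HT1A or 5-HT7 receptor. Buffer 50 mM Tris–HCl, 0.1 mM EDTA, 10 mM MgCl2. Each compound screened at final 10 µM and 1 µM. Incubation at 37 °C, 1 h for 5-HT1A and 2 h for 5-HT7. Non-specific binding defined with 10 µM 5-HT (5-HT1A) or 10 µM methiothepine (5-HT7). Output is percent inhibition of specific binding.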

Assay [2] concerns the target 5-hydroxytryptamine receptor 7 (Homo sapiens) (UniProt P34969). The assay can be described thus: Displacement of [3H]-LSD from human 5-HT7 receptor expressed in CHO-K1 cell membranes at 1 uM after 2 hr by micro beta2 scintillation counting analysis. In short, it runs like this: as §1
The target is the same in assay [3]. The assay can be described thus: Displacement of [3H]-LSD from human 5-HT7 receptor expressed in CHO-K1 cell membranes at 10 uM after 2 hr by micro beta2 scintillation counting analysis. Conditions: 0.1 uM, in the assay text read “at 0.1 uM” for “at 10 uM”. The essentials: as §1
Assay [4] deals with Rattus norvegicus. The assay can be described thus: Hypotensive activity in normotensive anesthetized Wistar rat assessed as decrease in systolic blood pressure at 5 mg/kg, iv administered as single dose measured 60 mins post dose relative to control. It is filed as functional. Conditions: 1 h. In short, it runs like this: (§2)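 Male Wistar rats (200–250 g), groups of six, anaesthetized with thiopental 70 mg/kg ip. Left carotid artery cannulated with heparinized saline-filled tubing for pressure recording. Compounds dissolved in water and given once iv. Blood pressure taken at 0 min (control) and over 60 min afterward. Data as mean ± SEM, analysed by one-way ANOVA with Dunnett's test against 0 min.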

In assay [5] the test system is Rattus norvegicus. The experiment in a line: Hypotensive activity in normotensive anesthetized Wistar rat assessed as decrease in diastolic blood pressure at 5 mg/kg, iv administered as single dose measured 60 mins post dose relative to control. It is filed as functional. The conditions noted are these: 1 h. In short, it runs like this:
as §2

Assay [6] concerns Rattus norvegicus. The experiment in a line: Hypotensive activity in normotensive anesthetized Wistar rat assessed as decrease in systolic blood pressure at 2 mg/kg, iv administered as single dose measured 60 mins post dose relative to control. Format: functional. Conditions: 1 h. In short, it runs like this: as §2
The test system of assay [7] is Rattus norvegicus. The experiment in a line: Hypotensive activity in normotensive anesthetized Wistar rat assessed as decrease in diastolic blood pressure at 2 mg/kg, iv administered as single dose measured 60 mins post dose relative to control. Format: functional. The conditions noted are these: 1 h. In short, it runs like this:
as §2

Sequence of 5-hydroxytryptamine receptor 7 (Homo sapiens) (P34969 whole entry): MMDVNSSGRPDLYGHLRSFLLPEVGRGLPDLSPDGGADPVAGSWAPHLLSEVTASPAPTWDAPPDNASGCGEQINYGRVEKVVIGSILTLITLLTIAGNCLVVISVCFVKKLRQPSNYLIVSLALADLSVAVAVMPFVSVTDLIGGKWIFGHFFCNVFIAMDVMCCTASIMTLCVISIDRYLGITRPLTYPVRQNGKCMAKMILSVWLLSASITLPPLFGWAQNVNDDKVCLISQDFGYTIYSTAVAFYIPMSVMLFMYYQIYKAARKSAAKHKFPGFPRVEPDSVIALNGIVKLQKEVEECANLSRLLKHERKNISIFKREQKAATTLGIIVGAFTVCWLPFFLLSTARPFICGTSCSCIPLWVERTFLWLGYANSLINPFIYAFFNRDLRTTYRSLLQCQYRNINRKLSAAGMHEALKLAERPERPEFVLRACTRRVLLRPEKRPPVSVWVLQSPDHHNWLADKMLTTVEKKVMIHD

Turning to `CC(C)Oc1ccccc1OCCN1CCC(CNS(=O)(=O)c2cccc3cccnc23)CC1`, the results for the inhibition in assay [1], in assay [2] and in assay [3] were 61%, 91% and 51%, respectively.

`COc1ccccc1OCCN1CCC(CNS(=O)(=O)c2cncc3ccccc23)CC1`: the figures for the inhibition in assay [1], in assay [2] and in assay [3] were 78%, 89% and 54%, respectively.

On to `COc1ccc(S(=O)(=O)NCC2CCN(CCOc3ccccc3OC)CC2)cc1OC`, for which the inhibition came out at 72% in assay [1], 52% in assay [2] and 16% in assay [3].

As to `COc1ccccc1OCCN1CCC(NS(=O)(=O)c2cncc3ccccc23)CC1`, the inhibition is 69% in assay [1], 87% in assay [2] and 41% in assay [3]. Moreover, the inhibition in vivo at 5 mg/kg was in the range of 6 to 11% in the assay with Rattus norvegicus [4] and 2 to 8% in the assay on Rattus norvegicus [5]. For the same compound, the inhibition in vivo at 2 mg/kg in the assay with Rattus norvegicus [6] fell in the range of 4 to 10%; with Rattus norvegicus [7], 4 to 8%.

With `CC(C)Oc1ccccc1OCCN1CCC(CNS(=O)(=O)c2cccc(Cl)c2F)CC1`, the inhibition in assay [1] was 59%; in assay [2] it was 90%; in assay [3] it was 45%. Besides, the inhibition in vivo at 5 mg/kg in the assay with Rattus norvegicus [4] is 2 to 5%. The inhibition in vivo at 2 mg/kg in the assay with Rattus norvegicus [6] came out at 7%.
